Assay results as given in ChEMBL document CHEMBL4145462, “Nitrogen-containing ecdysteroid derivatives vs. multi-drug resistance in cancer: Preparation and antitumor activity of oximes, oxime ethers and a lactam” (Eur J Med Chem, 2018).

Assays:
[1] = Cytotoxicity against mouse L5178 cells after 48 hrs by MTT assay; format: functional, cell-based; details: L5178, 48 h
Outline: (§1)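 Parental mouse lymphoma L5178 and the MDR line made by pHa MDR1/A retrovirus transfection, selected with 60 µg/L colchicine. Grown in McCoy's 5A with horse serum at 37°C, 5% CO2. 5 x 10^4 cells/well, serial compound dilutions, 48 h. MTT added to 0.5 mg/mL final for 4 h, then 10% SDS in 0.01 M HCl overnight, OD read at 540 and 630 nm. IC50 taken as median cytotoxic activity (Dm) from control lanes of checkerboard plates, n=2.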

[2] = Cytotoxicity against mouse L5178 cells expressing human ABCB1 after 48 hrs by MTT assay; format: functional, cell-based; details: L5178, 48 h; outline: as §1
[3] = Synergistic cytotoxicity against mouse L5178 cells assessed as combination index at ED75 using 150:1 test compound to doxorubicin ratio after 48 hrs by MTT-based checkerboard microplate method; format: functional
Outline: (§2)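 Checkerboard microplate combinations of compound with doxorubicin at constant molar ratios. 5 × 10^4 cells/well in McCoy's 5A, 48 h at 37°C, 5% CO2. MTT added to 0.5 mg/mL final for 4 h, SDS/HCl overnight, OD read at 540 and 630 nm. Combination indices derived per ratio for 50%, 75% and 90% growth inhibition by median-effect analysis.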

[4] = Synergistic cytotoxicity against mouse L5178 cells expressing human ABCB1 assessed as combination index at ED50 using 30:1 test compound to doxorubicin ratio after 48 hrs by MTT-based checkerboard microplate method; format: functional; outline: as §2
[5] = Synergistic cytotoxicity against mouse L5178 cells assessed as combination index at ED90 using 37.5:1 test compound to doxorubicin ratio after 48 hrs by MTT-based checkerboard microplate method; format: functional; outline: as §2
[6] = Synergistic cytotoxicity against mouse L5178 cells expressing human ABCB1 assessed as combination index at ED90 using 3.75:1 test compound to doxorubicin ratio after 48 hrs by MTT-based checkerboard microplate method; format: functional; outline: as §2
[7] = Synergistic cytotoxicity against mouse L5178 cells assessed as combination index at ED90 using 75:1 test compound to doxorubicin ratio after 48 hrs by MTT-based checkerboard microplate method; format: functional; outline: as §2
[8] = Synergistic cytotoxicity against mouse L5178 cells assessed as combination index at ED50 using 300:1 test compound to doxorubicin ratio after 48 hrs by MTT-based checkerboard microplate method; format: functional; outline: as §2
[9] = Synergistic cytotoxicity against mouse L5178 cells assessed as combination index at ED90 using 300:1 test compound to doxorubicin ratio after 48 hrs by MTT-based checkerboard microplate method; format: functional; outline: as §2
[10] = Synergistic cytotoxicity against mouse L5178 cells expressing human ABCB1 assessed as combination index at ED50 using 1.875:1 test compound to doxorubicin ratio after 48 hrs by MTT-based checkerboard microplate method; format: functional; outline: as §2
[11] = Synergistic cytotoxicity against mouse L5178 cells expressing human ABCB1 assessed as combination index at ED75 using 1.875:1 test compound to doxorubicin ratio after 48 hrs by MTT-based checkerboard microplate method; format: functional; outline: as §2
[12] = Synergistic cytotoxicity against mouse L5178 cells expressing human ABCB1 assessed as combination index at ED90 using 1.875:1 test compound to doxorubicin ratio after 48 hrs by MTT-based checkerboard microplate method; format: functional; outline: as §2
[13] = Synergistic cytotoxicity against mouse L5178 cells assessed as combination index at ED50 using 18.75:1 test compound to doxorubicin ratio after 48 hrs by MTT-based checkerboard microplate method; format: functional; outline: as §2
[14] = Synergistic cytotoxicity against mouse L5178 cells assessed as combination index at ED75 using 18.75:1 test compound to doxorubicin ratio after 48 hrs by MTT-based checkerboard microplate method; format: functional; outline: as §2
[15] = Synergistic cytotoxicity against mouse L5178 cells assessed as combination index at ED90 using 18.75:1 test compound to doxorubicin ratio after 48 hrs by MTT-based checkerboard microplate method; format: functional; outline: as §2

| Compound | IC50 [1] [µM] | IC50 [2] [µM] | CI [3] | CI [4] | CI [5] | CI [6] | CI [7] | CI [8] | CI [9] | CI [10] | CI [11] | CI [12] | CI [13] | CI [14] | CI [15] |
| --- | --- | --- | --- | --- | --- | --- | --- | --- | --- | --- | --- | --- | --- | --- | --- |
| CCO/N=C1/C=C2[C@H](CC[C@]3(C)[C@@H]([C@@]4(C)OC(C)(C)O[C@@H]4CCC(C)(C)O)CC[C@@]23O)[C@@]2(C)C[C@@H]3OC(C)(C)O[C@@H]3C[C@@H]12 | 37.3 | 42.2 | 0.67 | 0.23 | 0.45 | 0.13 | 0.58 | 0.8 | 0.98 | 0.36 | 0.17 | 0.1 |  |  |  |
| CC(C)(O)CC[C@H]1OC(C)(C)O[C@]1(C)[C@H]1CC=C2C3=C/C(=N\OC(C)(C)C)[C@@H]4C[C@H]5OC(C)(C)O[C@H]5C[C@]4(C)[C@H]3CC[C@@]21C | 63.8 | 65.4 | 0.85 | 0.36 | 0.64 | 0.24 | 0.83 | 0.77 | 1.02 |  |  |  |  |  |  |
| CO/N=C1/C=C2C3=CC[C@H]([C@@]4(C)OC(C)(C)O[C@@H]4CCC(C)(C)O)[C@@]3(C)CC[C@@H]2[C@@]2(C)C[C@@H]3OC(C)(C)O[C@@H]3C[C@@H]12 | 46 | 53.1 | 0.67 | 0.21 | 0.31 | 0.14 | 0.39 | 0.85 | 0.87 |  |  |  |  |  |  |
| C=CCO/N=C1/C=C2C3=CC[C@H]([C@@]4(C)OC(C)(C)O[C@@H]4CCC(C)(C)O)[C@@]3(C)CC[C@@H]2[C@@]2(C)C[C@@H]3OC(C)(C)O[C@@H]3C[C@@H]12 | 55.3 | 52.7 | 0.63 | 0.32 | 0.47 | 0.11 | 0.44 | 0.73 | 1.07 |  |  |  |  |  |  |
| C=CCO/N=C1/C=C2[C@H](CC[C@]3(C)[C@@H]([C@@]4(C)OC(C)(C)O[C@@H]4CCC(C)(C)O)CC[C@@]23O)[C@@]2(C)C[C@@H]3OC(C)(C)O[C@@H]3C[C@@H]12 | 36.7 | 49.3 | 0.99 | 0.21 | 1.2 | 0.16 | 1.03 | 0.93 | 1.55 |  |  |  | 1.05 | 1.13 | 1.25 |
| CC(C)(O)CC[C@H]1OC(C)(C)O[C@]1(C)[C@H]1CC=C2C3=C/C(=N/OC(C)(C)C)[C@@H]4C[C@H]5OC(C)(C)O[C@H]5C[C@]4(C)[C@H]3CC[C@@]21C | 63.2 | 51.2 | 0.63 | 0.34 | 0.66 | 0.23 | 0.55 | 1.05 | 1.07 |  |  |  |  |  |  |
| CCO/N=C1/C=C2C3=CC[C@H]([C@@]4(C)OC(C)(C)O[C@@H]4CCC(C)(C)O)[C@@]3(C)CC[C@@H]2[C@@]2(C)C[C@@H]3OC(C)(C)O[C@@H]3C[C@@H]12 | 53.2 | 58.9 | 0.48 | 0.22 | 0.6 | 0.1 | 0.52 | 0.59 | 0.74 |  |  |  |  |  |  |
